ChEMBL document CHEMBL6134796, “Development and Evaluation of Indole-Based Phospholipase D Inhibitors for Lung Cancer Immunotherapy” (J Med Chem, 2025)
The source made the active and inactive calls. No cut-off for these calls is given here.

What was measured:
[1] = system: Lewis lung carcinoma cell line; experiment: Antitumor activity against mouse Lewis lung carcinoma cell line allografted in male C57BL/6 mouse model assessed as recovery of spleen size at 10 mg/kg, po measured every other day for 3 weeks; assay type: functional, organism-based
Procedure, shortened: (§1)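 Syngeneic model: 6-week-old male C57BL/6 mice given 3 × 10^5 LLC cells in 50 μL PBS subcutaneously in the flank. At day 7, mice were randomized to vehicle PO daily or 10 mg/kg PO every other day for 3 weeks. Caliper volume was taken every 2 days as ([…])/2, with tumor weight at end. Spleen size and weight were recorded. Ki67 and cleaved caspase-3 were scored by IHC (DAB, hematoxylin).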

Calu-6 = experiment: Cytotoxicity against human Calu-6 cells assessed as inhibition of cell growth incubated for 48 hrs by WST-1 assay; assay type: functional, cell-based; details: Calu-6, 48 h
[2] = target: T1, Phospholipase D1 (Mus musculus) (UniProt Q9Z280); experiment: In vivo inhibition of PLD1 in male C57BL/6 mouse allografted with mouse Lewis lung carcinoma cell line assessed as increase in CD80+ pro-inflammatory M1 macrophage population at 10 mg/kg, po by immunofluorescence analysis; assay type: functional, organism-based
T1 sequence (whole entry): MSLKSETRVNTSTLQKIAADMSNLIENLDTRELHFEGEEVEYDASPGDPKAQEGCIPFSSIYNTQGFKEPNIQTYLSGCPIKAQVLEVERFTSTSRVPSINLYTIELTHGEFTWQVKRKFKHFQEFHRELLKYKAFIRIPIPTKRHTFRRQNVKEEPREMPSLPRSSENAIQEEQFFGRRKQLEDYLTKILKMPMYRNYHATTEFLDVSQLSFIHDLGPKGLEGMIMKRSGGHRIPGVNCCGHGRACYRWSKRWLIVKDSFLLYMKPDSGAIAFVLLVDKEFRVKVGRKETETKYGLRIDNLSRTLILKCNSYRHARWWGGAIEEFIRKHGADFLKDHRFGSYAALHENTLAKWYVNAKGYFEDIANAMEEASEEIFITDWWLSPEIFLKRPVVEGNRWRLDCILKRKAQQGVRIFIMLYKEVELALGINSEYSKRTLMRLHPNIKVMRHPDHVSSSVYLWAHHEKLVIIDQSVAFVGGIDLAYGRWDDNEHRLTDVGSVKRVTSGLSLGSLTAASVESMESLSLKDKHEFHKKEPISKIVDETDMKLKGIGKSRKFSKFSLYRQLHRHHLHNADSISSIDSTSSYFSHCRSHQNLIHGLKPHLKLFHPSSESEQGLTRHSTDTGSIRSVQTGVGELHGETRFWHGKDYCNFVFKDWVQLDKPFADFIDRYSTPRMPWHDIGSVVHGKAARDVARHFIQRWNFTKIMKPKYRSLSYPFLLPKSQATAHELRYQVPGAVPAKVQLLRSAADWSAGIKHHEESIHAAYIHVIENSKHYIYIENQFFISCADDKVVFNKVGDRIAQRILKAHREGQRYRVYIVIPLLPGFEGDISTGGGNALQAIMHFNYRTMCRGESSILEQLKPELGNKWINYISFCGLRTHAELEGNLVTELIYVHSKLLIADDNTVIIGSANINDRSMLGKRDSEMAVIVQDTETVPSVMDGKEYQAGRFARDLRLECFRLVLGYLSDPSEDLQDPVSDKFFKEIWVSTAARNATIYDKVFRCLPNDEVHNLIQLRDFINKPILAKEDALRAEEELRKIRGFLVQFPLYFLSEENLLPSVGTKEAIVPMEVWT
Procedure, shortened: (§2)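 Same LLC syngeneic C57BL/6 model, 10 mg/kg PO every other day for 3 weeks. Tumor tissues were stained by immunofluorescence for CD80+ and CD163+ cells, CD8+ T cells, and CD4+/IL-17+ and Treg populations. Nuclei were counterstained with 1 μM Hoechst 33342 and imaged by confocal microscopy.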

[3] = Metabolic stability in human plasma assessed as parent compound remaining at 10 uM measured after 30 mins; assay type: ADME, cell-free; details: read-out: Stability
Procedure, shortened: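 Citrated human plasma spiked to final 10 μM, incubated at 37 °C for 0, 30 and 120 min; quenched with acetonitrile containing internal standard, vortexed, centrifuged at 4 °C; parent remaining quantified by LC-MS/MS in MRM mode on C18 column, formic acid water/acetonitrile gradient.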

A549 [4] = experiment: Inhibition of colony formation in human A549 cells incubated for 48 hrs by crystal violet staining based analysis; assay type: functional, cell-based
Procedure, shortened: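 A549 cells seeded at 500 to 1,000 per well; compound added 48 h after seeding, then 48 h further incubation; medium changed every 3 days, kept 10 days total; fixed in 4% PFA 20 min, crystal violet 30 min; colonies counted by image analysis.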

[5] = target: T1, Phospholipase D1 (Mus musculus); experiment: In vivo inhibition of PLD1 in male C57BL/6 mouse allografted with mouse Lewis lung carcinoma cell line assessed as increase in CD8+T cell population at 10 mg/kg, po by immunofluorescence analysis; assay type: functional, organism-based; procedure, shortened: as §2
[6] = Toxicity in male C57BL/6 mouse assessed as effect on body weight at 10 mg/kg, po measured every other day for 3 weeks; assay type: organism-based; details: in vivo, 504 h
[7] = system: Lewis lung carcinoma cell line; experiment: Antitumor activity against mouse Lewis lung carcinoma cell line allografted in male C57BL/6 mouse model assessed as recovery of spleen weight at 10 mg/kg, po measured every other day for 3 weeks; assay type: functional, organism-based; procedure, shortened: as §1
Mus musculus = experiment: In vivo inhibition of KRAS activation in male C57BL/6 mouse allografted with mouse Lewis lung carcinoma cell line assessed as decrease in Akt phosphorylation at 10 mg/kg, po; assay type: functional, organism-based
A549 [8] = experiment: Enhancement of macrophage induced phagocytosis in CFSE labelled human A549 cells assessed as increase on CD11b+CFSE macrophage […] at 5 to 20 uM incubated for 48 hrs by flow cytometric analysis; assay type: functional, cell-based; details: dose 5-20 µM
Procedure, shortened: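 A549 cells treated 48 h in RPMI/10% FBS, then labeled with 1 μM CFSE. Co-cultured 1:1 (5 × 10^5 each) with PMA-differentiated THP-1 macrophages in serum-free RPMI for 2 h. After Fc block, stained with PerCP-Cy5.5 anti-CD11b for 20 min at 4 °C. CD11b+CFSE+ fraction measured by flow cytometry.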

A549 [9] = experiment: Downregulation of CD47 expression in human A549 cells by flow cytometry analysis; assay type: functional, cell-based
Procedure, shortened: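 A549 cells treated with compound. Surface "don't eat-me" and "eat-me" markers measured by flow cytometry.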

SMILES: O=C(CCc1c[nH]c2ccccc12)Nc1cc(C(F)(F)F)cc(C(F)(F)F)c1
- Activity [1]: Active
- IC50 (Calu-6): 19 µM
- inhibition [2]: Active
- remaining at 0.5 h, 10 µM [3]: 97.4%
- inhibition (A549 [4]): Active
- inhibition [5]: Active
- Activity [6]: Non-toxic
- Activity [7]: Active
- inhibition (Mus musculus): Active
- Activity (A549 [8]): Active
- Activity (A549 [9]): Active
